Experimental data gathered from unrelated publications.
Protocols differ between the studies behind these lines.
ALK: ALK tyrosine kinase receptor (ALK, Homo sapiens, UniProt Q9UM73)
ALK L1196M: ALK tyrosine kinase receptor (ALK, Homo sapiens, UniProt Q9UM73, L1196M)
ALK C1156Y: ALK tyrosine kinase receptor (ALK, Homo sapiens, UniProt Q9UM73, C1156Y)

Structure (SMILES) | target | read-out | action | technique | tested at | measurement | value
N#Cc1ccc(NC(=O)Nc2ccccc2)cc1 | ALK | cell-free assay | – | competition with immobilised ligand | 25 µM | remaining binding | 76%
C#Cc1cnc(Nc2ccc(CO)cc2)nc1Nc1ccccc1C(=O)NC | ALK | enzyme activity | inhibitor | radiometric | 1 µM | remaining activity | 2.4%
C1=C/COCc2cc(ccc2OCCN2CCCC2)Nc2nccc(n2)-c2cccc(c2)COC/1 | ALK | binding | – | – | 0.1 µM | remaining binding | 73%
CO[C@@H]1[C@H](N(C)C(=O)c2ccccc2)C[C@H]2O[C@]1(C)n1c3ccccc3c3c4c(c5c6ccccc6n2c5c31)C(=O)NC4 | ALK | enzyme activity | inhibitor | – | 1 µM | inhibition | 54%
CCCCC(=O)Nc1ccc(-c2ccc3ncn(CCC)c(=O)c3c2)cn1 | ALK L1196M | binding | – | competition with immobilised ligand | 0.5 µM | remaining binding | 100%
C=CC(=O)N1CCC([C@@H]2CCNc3c(C(N)=O)c(-c4ccc(Oc5ccccc5)cc4)nn32)CC1 | ALK L1196M | cell-free assay | – | – | 1 µM | inhibition | 19%
CS(=O)(=NC#N)c1ccccc1Nc1nc(Nc2ccc(CO)nc2)ncc1Cl (stereo not shown) | ALK | enzyme activity | inhibitor | radiometric | 1 µM | remaining activity | 23.4%
COc1ccc2[nH]c3c4[nH]c5ccc(OC)cc5c4c4c(c3c2c1)C(=O)NC4=O | ALK L1196M | binding | – | – | 1 µM | remaining binding | 70%
C#Cc1cnc(Nc2ccc(CO)nc2)nc1Nc1ccccc1S(C)(=O)=NC#N (stereo not shown) | ALK | enzyme activity | inhibitor | radiometric | 1 µM | remaining activity | 18.9%
Cc1ccc(NC(=O)c2ccnc(C(F)(F)F)c2)cc1-c1cc(OCCO)nc(N2CCOCC2)c1 | ALK C1156Y | binding | – | – | 1 µM | remaining binding | 100%
CNC(=O)c1ccccc1Nc1nc(Nc2ccc(CO)cc2)ncc1Cl | ALK | enzyme activity | inhibitor | radiometric | 1 µM | remaining activity | 1.07%
CC#CC(=O)N1CCC[C@H]1c1nc(-c2ccc(C(=O)Nc3ccccn3)cc2)c2c(N)nccn12 | ALK C1156Y | enzyme activity | inhibitor | – | 1 µM | inhibition | 0%
CN1CCN(C(=O)c2ccc(NC(=O)Nc3ccc(N(C)c4ccnc(Nc5ccc(CS(C)(=O)=O)cc5)n4)cc3)cc2)CC1 | ALK L1196M | binding | – | – | 1 µM | remaining binding | 83%
